Assay results taken from ChEMBL document CHEMBL4038306, “Development of an Aryloxazole Class of Hepatitis C Virus Inhibitors Targeting the Entry Stage of the Viral Replication Cycle” (J Med Chem, 2017).
Converted amounts (≈) assume the structure as drawn.

Tests used:
[1] = Kinetic solubility of the compound in pH 7.4 phosphate buffer; type: physicochemical; conditions: read-out: Kinetic_solubility
[2] = Permeability of the compound by PAMPA; type: physicochemical; conditions: for Papp: read-out: permeability
Method in brief: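 Passive diffusion measured by stirred double-sink PAMPA; permeability expressed in 10⁻⁶ cm/s.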

SMILES	solubility kinetic [1] [µg/mL]	Papp [2] [×10⁻⁶ cm/s]	permeability [2] [×10⁻⁶ cm/s]
Cc1ccccc1-c1nc(CN2CCC(C(=O)N3CCN(CCN(C)C)CC3)CC2)c(C)o1	> 67	14	–
Cc1oc(-c2c3ccccc3cc3ccccc23)nc1CN1CCC(C(=O)NCCCN2C[C@H](C)C[C@H](C)C2)CC1	62.1 (≈ 112 µM)	–	–
Cc1cccc(Cl)c1-c1nc(CN2CCC(C(=O)NCCCN3CCC(C)(C)CC3)CC2)c(C)o1	> 74	–	–
Cc1oc(-c2c(Br)cccc2Br)nc1CN1CCC(C(=O)NCCCN2C[C@H](C)C[C@H](C)C2)CC1	62.4 (≈ 102 µM)	< 1	–
CC[C@@H]1C[C@H](CC)CN(CCCNC(=O)C2CCN(Cc3nc(-c4c(F)cccc4F)oc3C)CC2)C1	–	130	–
Cc1cccc(Cl)c1-c1nc(CN2CCC(C(=O)NCCCN3C[C@H](C)C[C@H](C)C3)CC2)c(C)o1	> 74	196	–
COc1cccc(Br)c1-c1nc(CN2CCC(C(=O)NCCCN3C[C@H](C)C[C@H](C)C3)CC2)c(C)o1	> 83	245	–
Cc1ccccc1-c1nc(CN2CCC(C(=O)NCCCN3CCOCC3)CC2)c(C)o1	> 65	432	–
Cc1ccccc1-c1nc(CN2CCC(C(=O)N3CCN(C4CCN(C)CC4)CC3)CC2)c(C)o1	> 71	< 3.2	–
CC[C@@H]1C[C@H](CC)CN(CCCNC(=O)C2CCN(Cc3nc(-c4ccccc4C)oc3C)CC2)C1	–	–	1267
CCc1ccccc1-c1nc(CN2CCC(C(=O)NCCCN3C[C@H](C)C[C@H](C)C3)CC2)c(C)o1	55.9 (≈ 116 µM)	106	–
Cc1ccccc1-c1nc(CN2CCC(C(=O)NCCCN3CCC(C)(C)CC3)CC2)c(C)o1	> 69	241	–
Cc1ccccc1-c1nc(CN2CCC(C(=O)NCCCN3C[C@H](C)C[C@@H](C)C3)CC2)c(C)o1 (racemic)	> 69	554	–
Cc1cccc(F)c1-c1nc(CN2CCC(C(=O)NCCCN3C[C@H](C)C[C@H](C)C3)CC2)c(C)o1	> 72	234	–
Cc1cc(-c2nc(CN3CCC(C(=O)NCCCN4CCC(C(C)C)CC4)CC3)co2)ccc1F	> 72	276	–
Cc1ccccc1-c1nc(CN2CCC(C(=O)NCCCCN3C[C@H](C)C[C@H](C)C3)CC2)c(C)o1	> 71	288	–
Cc1oc(-c2c(Cl)cccc2Cl)nc1CN1CCC(C(=O)NCCCN2C[C@H](C)C[C@H](C)C2)CC1	> 77	–	–
Cc1oc(-c2cccc3ccccc23)nc1CN1CCC(C(=O)NCCCN2C[C@H](C)C[C@H](C)C2)CC1	> 74	–	–
CCN(CC)CCCCNC(=O)C1CCN(Cc2nc(-c3ccc(OC)c(OC)c3)oc2C)CC1	> 72	10.4	–
Cc1ccccc1-c1nc(CN2CCC(C(=O)NCCCN3C[C@H](C)C[C@H](C)C3)CC2)c(C)s1	> 71	–	–
Cc1ccccc1-c1nc(CN2CCC(C(=O)NCCCN3C[C@H](C)C[C@H](C)C3)CC2)c(C)o1	53.9 (≈ 115 µM)	489	–
Cc1ccc(C)c(-c2nc(CN3CCC(C(=O)NCCCN4C[C@H](C)C[C@H](C)C4)CC3)c(C)o2)c1	56.1 (≈ 117 µM)	–	–
Cc1oc(-c2ccccc2Cl)nc1CN1CCC(C(=O)NCCCN2C[C@H](C)C[C@H](C)C2)CC1	> 72	352	–
Cc1ccccc1-c1nc(CN2CCC(C(=O)NCCCN3CCCC(CC(C)C)C3)CC2)c(C)o1 (racemic)	54.9 (≈ 111 µM)	3	–
Cc1cc(-c2nc(CN3CCC(C(=O)NCCCN4C[C@H](C)C[C@H](C)C4)CC3)co2)ccc1F	> 70	215	–
Cc1ccccc1-c1nc(CN2CCC(C(=O)NCCCN3CCCC(C(C)C)C3)CC2)c(C)o1 (racemic)	> 71	–	–
Cc1oc(-c2c(C)c(C)c(C)c(C)c2C)nc1CN1CCC(C(=O)NCCCN2C[C@H](C)C[C@H](C)C2)CC1	–	455	–
COc1ccc(-c2nc(CN3CCC(C(=O)NCCCN4C[C@H](C)C[C@H](C)C4)CC3)c(C)o2)cc1OC	> 76	81.9	–

SMILES	solubility kinetic [1] [µg/mL]	Papp [2] [×10⁻⁶ cm/s]	permeability [2] [×10⁻⁶ cm/s]
Cc1cccc(-c2nc(CN3CCC(C(=O)NCCCN4C[C@H](C)C[C@H](C)C4)CC3)c(C)o2)c1	> 69	279	–
Cc1ccc2ccccc2c1-c1nc(CN2CCC(C(=O)NCCCN3C[C@H](C)C[C@H](C)C3)CC2)c(C)o1	> 76	547	–
Cc1cccc(Cl)c1-c1nc(CN2CCC(C(=O)NCCCN3CCCC(C)C3)CC2)c(C)o1 (racemic)	52.6 (≈ 108 µM)	651	–
Cc1ccccc1-c1nc(CN2CCC(C(=O)NCCCN3CCCC(C)C3)CC2)c(C)o1 (racemic)	> 67	–	–
Cc1oc(-c2c(Cl)cccc2Br)nc1CN1CCC(C(=O)NCCCN2C[C@H](C)C[C@H](C)C2)CC1	> 83	–	–
Cc1ccc(-c2nc(CN3CCC(C(=O)NCCCN4C[C@H](C)C[C@H](C)C4)CC3)c(C)o2)cc1	> 69	274	–
Cc1cccc(C)c1-c1nc(CN2CCC(C(=O)NCCCN3C[C@H](C)C[C@H](C)C3)CC2)c(C)o1	55.9 (≈ 116 µM)	254	–
Cc1ccccc1-c1nc(CN2CCC(C(=O)NCCCN3CC(C)(C)CC(C)(C)C3)CC2)c(C)o1	–	> 1400	–
Cc1ccccc1-c1nc(CN2CCC(C(=O)NCCCN3CCC(C(C)C)CC3)CC2)c(C)o1	> 71	396	–
COc1cccc(F)c1-c1nc(CN2CCC(C(=O)NCCCN3C[C@H](C)C[C@H](C)C3)CC2)c(C)o1	> 74	–	–
Cc1oc(-c2c(Cl)cccc2C(F)(F)F)nc1CN1CCC(C(=O)NCCCN2C[C@H](C)C[C@H](C)C2)CC1	65.1 (≈ 117 µM)	–	–
Cc1ccccc1-c1nc(CN2CCC(C(=O)NCCCN3CCCCC3)CC2)c(C)o1	> 65	34.5	–
Cc1cccc(Cl)c1-c1nc(CN2CCC(C(=O)NCCCN3CCC(C(C)C)CC3)CC2)c(C)o1	> 76	–	–
Cc1ccccc1-c1nc(CN2CCC(C(=O)NCCCN3CC4CCCC(C4)C3)CC2)c(C)o1	> 71	331	–
Cc1oc(-c2ccc(Cl)cc2)nc1CN1CCC(C(=O)NCCCN2C[C@H](C)C[C@H](C)C2)CC1	> 72	> 635	–
Cc1ccccc1-c1nc(CN2CCC(C(=O)NCCCN3CCC(C)CC3)CC2)c(C)o1	> 67	425	–
Cc1ccc(-c2nc(CN3CCC(C(=O)NCCCN4C[C@H](C)C[C@H](C)C4)CC3)c(C)o2)cc1C	> 71	219	–
CCCN(CCC)CCNC(=O)C1CCN(Cc2nc(-c3ccccc3C)oc2C)CC1	> 65	913	–
Cc1ccccc1-c1nc(CN2CCC(C(=O)NCCCN3[C@H](C)CCC[C@@H]3C)CC2)c(C)o1	> 69	55.4	–
Cc1oc(-c2c(F)cccc2F)nc1CN1CCC(C(=O)NCCCN2C[C@H](C)C[C@H](C)C2)CC1	> 72	82.4	–
Cc1ccccc1-c1nc(CN2CCC(C(=O)NCCN3C[C@H](C)C[C@H](C)C3)CC2)c(C)o1	> 67	712	–
COc1cccc(C)c1-c1nc(CN2CCC(C(=O)NCCCN3C[C@H](C)C[C@H](C)C3)CC2)c(C)o1	> 73	198	–
Cc1ccc(-c2nc(CN3CCC(C(=O)NCCCN4C[C@H](C)C[C@H](C)C4)CC3)c(C)o2)c(C)c1	> 71	353	–
COc1cccc(Cl)c1-c1nc(CN2CCC(C(=O)NCCCN3C[C@H](C)C[C@H](C)C3)CC2)c(C)o1	> 76	51	–
Cc1oc(-c2cccc(Cl)c2)nc1CN1CCC(C(=O)NCCCN2C[C@H](C)C[C@H](C)C2)CC1	> 72	615	–
Cc1cc(C)cc(-c2nc(CN3CCC(C(=O)NCCCN4C[C@H](C)C[C@H](C)C4)CC3)c(C)o2)c1	> 71	864	–
COc1cccc(OC)c1-c1nc(CN2CCC(C(=O)NCCCN3C[C@H](C)C[C@H](C)C3)CC2)c(C)o1	> 76	–	–
